Published values gathered from unrelated publications.
Protocols differ between the studies behind these lines.
OPRK1: Kappa-type opioid receptor (OPRK1, Homo sapiens, UniProt P41145)
PFF0160c: Dihydroorotate dehydrogenase (quinone), mitochondrial (PFF0160c, Plasmodium falciparum, UniProt Q08210)
CNR1: Cannabinoid receptor 1 (CNR1, Homo sapiens, UniProt P21554)

For Cc1ccc(C(=O)N[C@H]2CC[C@@]3(O)[C@H]4Cc5ccc(O)c6c5[C@@]3(CCN4CC3CC3)[C@H]2O6)s1, the Ki was 1.67 nM (OPRK1; ligand displacement; radioligand; cell membranes).
The IC50 of CCNC(=O)c1nn(C)c(Cc2ccc(C(F)(F)F)nc2)c1C is reported as 5200 nM (PFF0160c; enzyme activity; inhibitor).
COC(=O)[C@@H](NC(=O)c1nn(Cc2ccc(F)cc2)c2ccccc12)C(C)C has an EC50 of roughly 4 nM (CNR1; G protein activation; agonist).
With Brc1ccc2c(c1)C(c1ccccn1)=NCc1c(-c3cnco3)ncn1-2 the Ki was 2100 nM (OPRK1; ligand displacement; radioligand).
With NC(=O)c1ccc(C(=O)N[C@H]2CC[C@@]3(O)[C@H]4Cc5ccc(O)c6c5[C@@]3(CCN4CC3CC3)[C@H]2O6)s1 the Ki was 1.91 nM (OPRK1; ligand displacement; radioligand; cell membranes).
CNC(=O)c1ccc(-c2cnn3ccc(C(=O)N(C)c4ccc(Cl)c(C(=O)OC)c4)cc23)cc1 gave an IC50 of greater than 30000 nM (Serine/threonine-protein kinase WNK1 (WNK1, Homo sapiens, UniProt Q9H4A3); enzyme activity; inhibitor).
CC[C@@](O)(c1ccc(F)c(Cl)c1)c1c2ccn(C3CC3)c(=O)c2nn1C gave an IC50 of 6.31 nM (PFF0160c; enzyme activity; inhibitor).
With O=C(N[C@H]1CC[C@@]2(O)[C@H]3Cc4ccc(O)c5c4[C@@]2(CCN3CC2CC2)[C@H]1O5)c1ccc(C(F)(F)F)s1 the Ki was 2.47 nM (OPRK1; ligand displacement; radioligand; cell membranes).
CCCCCn1c(O)c(N=NC(=O)c2ccccc2)c2ccccc21 gave an EC50 of 780 nM (CNR1; β-arrestin recruitment; agonist).
With CCn1cc(C2CC2)c2c(Cc3ccc(C(F)(F)F)c(F)c3)n(C)nc2c1=O the IC50 was 12.6 nM (PFF0160c; enzyme activity; inhibitor).
With CC(=O)S(=O)(=O)c1ccc(C(=O)N[C@H]2CC[C@@]3(O)[C@H]4Cc5ccc(O)c6c5[C@@]3(CCN4CC3CC3)[C@H]2O6)s1 the Ki was 1.64 nM (OPRK1; ligand displacement; radioligand; cell membranes).
Cc1nn(C2CC2)c(=O)c2nn(C)c(Cc3ccc(C(F)(F)F)c(C#N)c3)c12 gave an IC50 of 200 nM (PFF0160c; enzyme activity; inhibitor).
With CCCCCCn1c(O)c(N=NC(=O)c2ccccc2)c2ccccc21 the Ki was 1150 nM (CNR1; ligand displacement; radioligand; cell membranes).
With Cn1nc2c(=O)n(C3CC3)cnc2c1[C@](O)(c1cnc(C(F)(F)F)c(Cl)c1)C1CC1 the IC50 was 20 nM (PFF0160c; enzyme activity; inhibitor).
For CCCCCc1cc(O)c2c(c1)OC(C)(C)c1ccc(C)cc1-2, the Ki was 285 nM (CNR1; cell-free assay).
